In ChEMBL document CHEMBL4831478, “Bispecific Estrogen Receptor α Degraders Incorporating Novel Binders Identified Using DNA-Encoded Chemical Library Screening” (J Med Chem, 2021):
The source made the active and inactive calls. The calls are words filed in the database; no cut-off is given here.

Legend:
[1] = Cmax in CD1 mouse at 10 mg/kg, sc administered as single dose […]; assay type: ADME, organism-based; design: route subcutaneous, dose 10 mg/kg; settings: in vivo
[2] = Clearance in CD1 mouse at 0.3 mg/kg, iv administered as cassette dosing […]; assay type: ADME, organism-based; settings: in vivo
MCF7 [3] = test: Antiproliferative activity against human MCF7 cells assessed as growth inhibition preincubated with estradiol for 30 mins followed by compound addition and measured after 72 hrs by CellTiter-Glo assay; assay type: functional
Estrogen receptor [4] = biological target: T1, Estrogen receptor (Homo sapiens, UniProt P03372); test: Induction of ERalpha degradation in human MCF7 cells assessed as decrease in ERalpha protein expression incubated for 24 hrs by Western blot analysis; assay type: cell-based
T1 sequence (P03372 whole entry): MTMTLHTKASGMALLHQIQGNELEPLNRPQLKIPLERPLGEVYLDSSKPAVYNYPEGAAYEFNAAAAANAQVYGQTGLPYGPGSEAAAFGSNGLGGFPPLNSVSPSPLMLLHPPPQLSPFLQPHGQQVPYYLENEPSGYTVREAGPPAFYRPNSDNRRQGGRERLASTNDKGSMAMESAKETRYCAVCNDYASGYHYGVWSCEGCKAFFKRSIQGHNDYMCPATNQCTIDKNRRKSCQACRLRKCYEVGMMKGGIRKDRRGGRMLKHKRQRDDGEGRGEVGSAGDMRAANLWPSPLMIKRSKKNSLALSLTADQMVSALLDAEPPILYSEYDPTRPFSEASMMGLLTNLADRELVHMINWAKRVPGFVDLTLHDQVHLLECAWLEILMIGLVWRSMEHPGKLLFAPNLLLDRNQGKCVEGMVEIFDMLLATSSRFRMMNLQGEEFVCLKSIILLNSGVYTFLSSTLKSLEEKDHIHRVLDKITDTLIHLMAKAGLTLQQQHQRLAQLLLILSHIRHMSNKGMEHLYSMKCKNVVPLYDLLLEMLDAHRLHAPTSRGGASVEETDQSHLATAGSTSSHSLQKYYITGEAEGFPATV

ZR-75-1 = test: Antiproliferative activity against human ZR-75-1 cells assessed as growth inhibition incubated for 7 days by CellTiter-Glo assay; assay type: functional; settings: ZR-75-1, 168 h, time 7 day
Summary of the method: (§1)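 Breast lines from ATCC, maintained in ATCC-specified media, treated with increasing compound doses in full-serum (complete) media for 7 days. Relative cell number measured by CellTiter-Glo ATP read-out.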

Estrogen receptor [5] = biological target: T1, Estrogen receptor; test: Binding affinity to recombinant His-tagged ERalpha LBD (307 to 554 residue) (unknown origin) expressed in Escherichia coli preincubated for 15 mins followed by ligand addition and measured after 1 hr by fluorescent polarization assay
Summary of the method: (§2)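 ERα LBD (aa 307–554), WT or D538G, S463P, Y537S, with N-terminal Avi-Tev-His tag, expressed in E. coli T7 Express (20 °C, 12 h, IPTG). Purified by Ni-NTA then size exclusion. Compound preincubated with protein 15 min, fluorescent ligand added, 1 h at room temperature. FP read ex 485/em 535 nm; duplicate runs averaged.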

[6] = Microsomal stability in human liver microsomes assessed as intrinsic clearance measured upto 60 mins; assay type: ADME, Microsome; settings: read-out: CLH
Summary of the method: (§3)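 Compounds at 2 μM final incubated with pooled human or male mouse liver microsomes. Percent remaining measured at 0, 15, 30, 45 and 60 min and used to calculate in vitro half-life.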

[7] = Microsomal stability in mouse liver microsomes assessed as intrinsic clearance measured upto 60 mins; assay type: ADME, Microsome; settings: read-out: CLH; summary of the method: as §3
[8] = Bioavailability in CD1 mouse at 10 mg/kg, sc administered as single dose […]; assay type: ADME, organism-based; settings: in vivo
[9] = Plasma protein binding in human; assay type: ADME, cell-free; settings: read-out: PPB
[10] = Toxicity in CD1 mouse xenografted with human MCF7 cells assessed as change in body weight at 10 mg/kg, sc administered once daily for 28 days; assay type: organism-based; settings: in vivo, 672 h, time 28 day
Summary of the method: (§4)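 Mice implanted with 17β-estradiol pellets (0.18 mg) 2 days before sc right-flank inoculation of 10×10^6 MCF-7 cells in PBS/Matrigel (50:50). Randomized at mean tumor 165 mm³, 8 per group. Dosed 10 mg/kg sc qd; fulvestrant reference 3 mg/mouse sc weekly. Caliper measurements twice weekly, V = 0.5a×b². TGI from medians. Body weight recorded before each dosing.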

[11] = Half life in CD1 mouse at 0.3 mg/kg, iv administered as cassette dosing […]; assay type: ADME, organism-based; settings: in vivo
Estrogen receptor [12] = biological target: T1, Estrogen receptor; test: Induction of ERalpha degradation in human MCF7 cells assessed as decrease in ERalpha protein expression incubated for 48 hrs by Western blot analysis; assay type: cell-based
[13] = Solubility of compound; assay type: physicochemical
Estrogen receptor [14] = biological target: T1, Estrogen receptor; test: Induction of ERalpha degradation in human MCF7 cells assessed as decrease in ERalpha protein expression preincubated for 2 hrs followed by compound washout and measured after 22 hrs by Western blotting analysis; assay type: cell-based
Summary of the method: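 MCF7 in-cell western: 2 h compound treatment, washout, cells collected 22 h later, compared with continuous 24 h treatment; ERα normalized to tubulin.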

Estrogen receptor [15] = biological target: Estrogen receptor (Homo sapiens, UniProt P03372, Y537S); test: Binding affinity to ERalpha Y537S mutant (unknown origin) expressed in Escherichia coli preincubated for 15 mins followed by ligand addition and measured after 1 hr by fluorescent polarization assay; summary of the method: as §2
[16] = Volume of distribution at steady state in CD1 mouse at 0.3 mg/kg, iv administered as cassette dosing […]; assay type: ADME, organism-based; settings: in vivo, read-out: Vdss
[17] = biological target: T2, Estrogen receptor (Homo sapiens) (UniProt P03372); test: Induction of ERalpha degradation in human T47D cells assessed as decrease in ERalpha protein expression incubated for 24 hrs by Western blotting analysis; assay type: cell-based
T2 sequence (whole entry): T1 sequence (P03372 whole entry)
Summary of the method: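 T47D cells were treated with increasing doses for 24 h. Lysates were western blotted with rabbit anti-ERα, and actin served as the loading control. DC50 was read from the dose series.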

[18] = Drug uptake in CD1 mouse tumor xenografted with human MCF7 cells 10 mg/kg, sc measured after 3 hrs post last dose; settings: in vivo
[19] = Apparent permeability of compound across apical to basolateral side in MDCK cells; assay type: ADME, cell-based, Canis lupus familiaris; settings: dog
MCF7 [20] = test: Antitumor activity against human MCF7 cells xenografted in CD1 mouse assessed as tumor growth inhibition at 10 mg/kg, sc administered once daily for 28 days by caliper method; assay type: functional; settings: 672 h, time 28 day, read-out: TGI; summary of the method: as §4
Estrogen receptor [21] = biological target: T1, Estrogen receptor; test: (§5) Antagonist activity at ERalpha in human MCF7 cells assessed as reduction in PGR gene expression incubated for 24 hrs by qPCR analysis; assay type: cell-based
Summary of the method: (§6)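 MCF7 cells in complete media, incubated 72 h, then dosed in a 6-point series (0.5% DMSO final) for 24 h at 37 °C. RNA extracted, cDNA made, TaqMan qPCR for progesterone receptor normalized to TBP. Comparative CT (ΔΔCT) used for dose-response curves.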

[22] = biological target: T2, Estrogen receptor (Homo sapiens); test: as §5; assay type: cell-based; settings: filed as antagonist; summary of the method: as §6
MDA-MB-231 = test: Antiproliferative activity against human MDA-MB-231 cells assessed as growth inhibition incubated for 7 days by CellTiter-Glo assay; assay type: functional; settings: MDA-MB-231, 168 h, time 7 day; summary of the method: as §1
[23] = Cytotoxicity against human MCF-10A cells assessed as growth inhibition incubated for 7 days by CellTiter-Glo assay; assay type: cell-based; settings: time 7 day; summary of the method: as §1
T47D = test: Antiproliferative activity against human T47D cells assessed as growth inhibition incubated for 7 days by CellTiter-Glo assay; assay type: functional; settings: 168 h, time 7 day; summary of the method: as §1

Estrogen receptor (Homo sapiens, UniProt P03372, Y537S), sequence (P03372 whole entry Y537S): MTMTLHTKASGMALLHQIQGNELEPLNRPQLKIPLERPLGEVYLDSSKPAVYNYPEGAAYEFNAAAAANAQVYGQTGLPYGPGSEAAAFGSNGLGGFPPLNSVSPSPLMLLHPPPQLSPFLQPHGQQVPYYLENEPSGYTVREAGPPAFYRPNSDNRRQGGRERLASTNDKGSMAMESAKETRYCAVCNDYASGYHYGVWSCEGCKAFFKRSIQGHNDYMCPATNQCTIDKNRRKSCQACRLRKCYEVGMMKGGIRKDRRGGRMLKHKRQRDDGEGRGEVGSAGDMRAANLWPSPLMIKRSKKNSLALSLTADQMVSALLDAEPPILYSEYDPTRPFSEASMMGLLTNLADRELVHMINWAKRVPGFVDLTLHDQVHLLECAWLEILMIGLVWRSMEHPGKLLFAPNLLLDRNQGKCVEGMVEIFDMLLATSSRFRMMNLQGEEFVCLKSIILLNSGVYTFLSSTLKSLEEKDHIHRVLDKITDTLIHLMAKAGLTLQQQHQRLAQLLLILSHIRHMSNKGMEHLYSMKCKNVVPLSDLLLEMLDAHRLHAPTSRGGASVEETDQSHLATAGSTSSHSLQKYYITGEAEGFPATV

## Cc1ncsc1-c1ccc([C@@H](C)NC(=O)[C@@H]2C[C@@H](O)CN2C(=O)[C@H](NC(=O)COCCOCc2cn(CCOc3ccc(N(Cc4cccc(O)c4Cl)CC4(c5ccccc5F)CCCC4)cc3)nn2)C(C)(C)C)cc1
[1]
  Cmax: 2130 nM
[2]
  clearance: 23 mL/min/kg
MCF7 [3]
  GI50: > 10000 nM
Estrogen receptor [4]
  DC50: 4.5 nM
ZR-75-1
  GI50: 40.9 nM
Estrogen receptor [5]
  IC50: 53 nM
[6]
  microsomal CLint: 59 µL/min/mg
[7]
  microsomal CLint: 249 µL/min/mg
[8]
  bioavailability: > 100%
[9]
  fraction unbound: < 0.004
[10]
  Activity: Non-Toxic
[11]
  half-life: 8.7 h
Estrogen receptor [12]
  DC50: 6 nM
[13]
  solubility: < 0.2 µM
Estrogen receptor [14]
  DC50: 37 nM
Estrogen receptor [15]
  IC50: 419 nM
[16]
  Vd: 4.82 L/kg
[17]
  Activity: Active
[18]
  Drug uptake: Active
[19]
  Papp A→B: < 0.1 ×10⁻⁶ cm/s
MCF7 [20]
  inhibition in vivo at 10 mg/kg: 30.8%
Estrogen receptor [21]
  EC50: 27 nM
[22]
  Activity: Dose-Dependent Effect
MDA-MB-231
  GI50: > 10000 nM
[23]
  GI50 at 168 h: > 10000 nM
T47D
  GI50: 171 nM
